Legend:
Type in all cases: functional
Hs-578T = test: (§1) Cytotoxicity against human Hs578T cells assessed as growth inhibition after 48 hrs by SRB assay
Procedure, shortened: (§2)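 NCI 60-cell-line five-dose screen at […]. Drug exposure was 48 h, followed by sulforhodamine B protein staining. GI50, TGI and LC50 were calculated against a time-zero control and untreated plates, with dose–response curves plotted from log10 concentration.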

[1] = as §1; conditions: Hs-578T; for CC50: read-out: LC50 (the source's name); procedure, shortened: as §2
RXF 393 = test: Cytotoxicity against human RXF393 cells assessed as growth inhibition after 48 hrs by SRB assay; conditions: for GI50 / TGI / CC50: RXF 393, 48 h; for CC50: read-out: LC50 (the source's name)
Procedure, shortened: (§3)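 NCI 60-cell-line screen, five-dose stage: each cell line exposed for 48 h to five concentrations spanning five log steps; cellular protein measured by sulforhodamine B colorimetry. A time-zero cell control and plates without drug are used to derive GI50, TGI and LC50 from log-concentration dose-response curves.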

OVCAR-8 = test: Cytotoxicity against human OVCAR8 cells assessed as growth inhibition after 48 hrs by SRB assay; procedure, shortened: as §3
SK-OV-3 = test: Cytotoxicity against human SKOV3 cells assessed as growth inhibition after 48 hrs by SRB assay; procedure, shortened: as §3
NCI/ADR-RES = test: (§4) Cytotoxicity against human NCI-ADR-RES cells assessed as growth inhibition after 48 hrs by SRB assay; procedure, shortened: as §3
[2] = as §4; procedure, shortened: as §3
HT-29 = test: Cytotoxicity against human HT-29 cells assessed as growth inhibition after 48 hrs by SRB assay; conditions: for GI50 / TGI / CC50: HT-29, 48 h; for CC50: read-out: LC50 (the source's name); procedure, shortened: as §2
NCI-H322M = test: Cytotoxicity against human NCI-H322M cells assessed as growth inhibition after 48 hrs by SRB assay; procedure, shortened: as §3
PC-3 = test: Cytotoxicity against human PC3 cells assessed as growth inhibition after 48 hrs by SRB assay; procedure, shortened: as §3
LOX IMVI = test: Cytotoxicity against human LOXIMVI cells assessed as growth inhibition after 48 hrs by SRB assay; procedure, shortened: as §2
RPMI-8226 = test: Cytotoxicity against human RPMI8226 cells assessed as growth inhibition after 48 hrs by SRB assay; procedure, shortened: as §3
MDA-MB-468 = test: Cytotoxicity against human MDA-MB-468 cells assessed as cell growth at 10 uM after 48 hrs by SRB assay; conditions: MDA-MB-468, 48 h, read-out: Activity
Procedure, shortened: (§5)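 First stage of the NCI 60 human tumour cell line screen: a single dose is tested against every line. Cell growth is read as cellular protein by sulforhodamine B colorimetry after 48 h of drug exposure, with reference to a time-zero control and to untreated plates.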

SK-MEL-28 = test: Cytotoxicity against human SK-MEL-28 cells assessed as growth inhibition after 48 hrs by SRB assay; procedure, shortened: as §3
COLO 205 = test: Cytotoxicity against human COLO205 cells assessed as growth inhibition after 48 hrs by SRB assay; procedure, shortened: as §2
SW-620 = test: Cytotoxicity against human SW620 cells assessed as growth inhibition after 48 hrs by SRB assay
Procedure, shortened: (§6)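 NCI 60-cell-line screen, two stages. Five-dose testing at […]. Cellular protein measured by sulforhodamine B colorimetry after 48 h drug exposure. A time-zero control and drug-free plates are used to derive GI50, TGI and LC50 from dose-response curves plotted as log10 concentration per cell line.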

MOLT-4 = test: Cytotoxicity against human MOLT4 cells assessed as growth inhibition after 48 hrs by SRB assay; procedure, shortened: as §3
MCF7 = test: Cytotoxicity against human MCF7 cells assessed as growth inhibition after 48 hrs by SRB assay; procedure, shortened: as §3
A549 = test: Cytotoxicity against human A549 cells assessed as growth inhibition after 48 hrs by SRB assay; procedure, shortened: as §2
NCI-H23 = test: Cytotoxicity against human NCI-H23 cells assessed as growth inhibition after 48 hrs by SRB assay; conditions: for TGI: NCI-H23, 48 h; procedure, shortened: as §3
OVCAR-3 [3] = test: Cytotoxicity against human OVCAR3 cells assessed as growth inhibition after 48 hrs by SRB assay; procedure, shortened: as §3
SF-539 = test: Cytotoxicity against human SF539 cells assessed as growth inhibition after 48 hrs by SRB assay; conditions: for GI50 / TGI / CC50: SF-539, 48 h; for CC50: read-out: LC50 (the source's name); procedure, shortened: as §3
DU-145 = test: Cytotoxicity against human DU145 cells assessed as growth inhibition after 48 hrs by SRB assay; conditions: for GI50 / TGI / CC50: DU-145, 48 h; for CC50: read-out: LC50 (the source's name); procedure, shortened: as §2
SF-268 = test: Cytotoxicity against human SF268 cells assessed as growth inhibition after 48 hrs by SRB assay; procedure, shortened: as §3
U-251 = test: Cytotoxicity against human U251 cells assessed as growth inhibition after 48 hrs by SRB assay; conditions: for GI50 / TGI / CC50: U-251, 48 h; for CC50: read-out: LC50 (the source's name); procedure, shortened: as §6
SK-MEL-5 = test: Cytotoxicity against human SK-MEL-5 cells assessed as growth inhibition after 48 hrs by SRB assay; procedure, shortened: as §3
OVCAR-3 [4] = test: Cytotoxicity against human OVCAR3 cells assessed as cell growth at 10 uM after 48 hrs by SRB assay; conditions: OVCAR-3, 48 h, read-out: Activity; procedure, shortened: as §5
CAKI-1 = test: Cytotoxicity against human CAKI-1 cells assessed as cell growth at 10 uM after 48 hrs by SRB assay; conditions: CAKI-1, 48 h, read-out: Activity

## O=C1c2ccccc2C(=O)c2c1ccc1nc(SCCN3CCCC3)[nH]c21
Hs-578T
  growth inhibition (GI): Dose-dependent effect
[1]
  GI50: 6.24 µM
  TGI: 25.8 µM
  CC50: 79.9 µM
RXF 393
  growth inhibition (GI): Dose-dependent effect
  GI50: 3080 nM
  TGI: 16.3 µM
  CC50: 48.5 µM
OVCAR-8
  growth inhibition (GI): Dose-dependent effect
OVCAR-8; OVCAR-8, 48 h
  GI50: 6.38 µM
  LC50: > 100 µM
  TGI: 30.4 µM
SK-OV-3
  growth inhibition (GI): Dose-dependent effect
SK-OV-3; SK-OV-3, 48 h
  GI50: 10.5 µM
  LC50 (concentration killing 50% of cells present at time zero): 54 µM
  TGI: 23.8 µM
NCI/ADR-RES
  growth inhibition (GI): Dose-dependent effect
[2]
  GI50: 6.98 µM
  LC50 (concentration causing 50% net cell kill): > 100 µM
  TGI: 33.7 µM
HT-29
  growth inhibition (GI): Dose-dependent effect
  GI50: 1810 nM
  TGI: 4.66 µM
  CC50: 15.2 µM
NCI-H322M
  TGI: 21.4 µM
  growth inhibition (GI): Dose-dependent effect
PC-3
  growth inhibition (GI): Dose-dependent effect
PC-3; PC-3, 48 h
  GI50: 2570 nM
  LC50: 43.4 µM
  TGI: 11 µM
LOX IMVI
  GI50: 1430 nM
  LC50: 6.25 µM
  TGI: 2990 nM
  growth inhibition (GI): Dose-dependent effect
RPMI-8226
  growth inhibition (GI): Dose-dependent effect
RPMI-8226; RPMI-8226, 48 h
  GI50: 1790 nM
  LC50 (concentration causing 50% net cell kill): 15.4 µM
  TGI: 4.31 µM
MDA-MB-468
  growth at 10 µM: 67.9%
SK-MEL-28
  growth inhibition (GI): Dose-dependent effect
SK-MEL-28; SK-MEL-28, 48 h
  GI50: 2.2 µM
  LC50: 9.08 µM
  TGI: 4.47 µM
COLO 205
  growth inhibition (GI): Dose-dependent effect
COLO 205; COLO 205, 48 h
  GI50: 3.07 µM
  LC50: 58.6 µM
  TGI: 16.7 µM
SW-620
  growth inhibition (GI): Dose-dependent effect
SW-620; SW-620, 48 h
  GI50: 1940 nM
  LC50: 19.7 µM
  TGI: 5.09 µM
MOLT-4
  growth inhibition (GI): Dose-dependent effect
MOLT-4; MOLT-4, 48 h
  GI50: 1510 nM
  LC50 (50% lethal concentration): 19.1 µM
  TGI: 4.29 µM
MCF7
  growth inhibition (GI): Dose-dependent effect
MCF7; MCF7, 48 h
  GI50: 1740 nM
  LC50 (concentration killing 50% of cells): 45.6 µM
  TGI: 7.52 µM
A549
  growth inhibition (GI): Dose-dependent effect
A549; A549, 48 h
  GI50: 3.8 µM
  TGI: 15 µM
NCI-H23
  growth inhibition (GI): Dose-dependent effect
  TGI: 25.7 µM
OVCAR-3 [3]
  growth inhibition (GI): Dose-dependent effect
OVCAR-3 [3]; OVCAR-3, 48 h
  GI50: 2.76 µM
  LC50 (50% lethal concentration): 35.6 µM
  TGI: 11.1 µM
SF-539
  growth inhibition (GI): Dose-dependent effect
  GI50: 6.79 µM
  TGI: 20.2 µM
  CC50: 47.4 µM
DU-145
  growth inhibition (GI): Dose-dependent effect
  GI50: 3420 nM
  TGI: 14.9 µM
  CC50: 39.6 µM
SF-268
  growth inhibition (GI): Dose-dependent effect
SF-268; SF-268, 48 h
  GI50: 9.54 µM
  LC50 (concentration killing 50% of cells relative to time zero): 52.9 µM
  TGI: 22.8 µM
U-251
  growth inhibition (GI): Dose-dependent effect
  GI50: 6.84 µM
  TGI: 20.3 µM
  CC50: 47.1 µM
SK-MEL-5
  growth inhibition (GI): Dose-dependent effect
SK-MEL-5; SK-MEL-5, 48 h
  GI50: 12.9 µM
  LC50 (concentration killing 50% of cells relative to time zero): 54.8 µM
  TGI: 26.6 µM

## CN(C)CCCSc1nc2ccc3c(c2[nH]1)C(=O)c1ccccc1C3=O
Hs-578T
  growth inhibition (GI): Dose-dependent effect
[1]
  GI50: 4.84 µM
  TGI: 22.9 µM
  CC50: 65 µM
RXF 393
  growth inhibition (GI): Dose-dependent effect
  GI50: 1890 nM
  TGI: 12.8 µM
  CC50: 42.3 µM
OVCAR-8
  growth inhibition (GI): Dose-dependent effect
OVCAR-8; OVCAR-8, 48 h
  GI50: 6.12 µM
  TGI: 21.5 µM
OVCAR-3 [4]
  growth at 10 µM: 59.3%
SK-OV-3
  growth inhibition (GI): Dose-dependent effect
SK-OV-3; SK-OV-3, 48 h
  GI50: 1.72 µM
  TGI: 20.7 µM
NCI/ADR-RES
  growth inhibition (GI): Dose-dependent effect
[2]
  GI50: 5.11 µM
  TGI: 21.5 µM
HT-29
  growth inhibition (GI): Dose-dependent effect
  GI50: 1040 nM
  TGI: 2.61 µM
  CC50: 6.53 µM
NCI-H322M
  GI50: 720 nM
  TGI: 20.6 µM
  growth inhibition (GI): Dose-dependent effect
CAKI-1
  growth at 10 µM: -14.9%
LOX IMVI
  GI50: 1360 nM
  TGI: 3000 nM
  growth inhibition (GI): Dose-dependent effect
RPMI-8226
  growth inhibition (GI): Dose-dependent effect
RPMI-8226; RPMI-8226, 48 h
  GI50: 1250 nM
  TGI: 4.62 µM
SK-MEL-28
  growth inhibition (GI): Dose-dependent effect
SK-MEL-28; SK-MEL-28, 48 h
  GI50: 13.5 µM
  TGI: 26.3 µM
COLO 205
  growth inhibition (GI): Dose-dependent effect
COLO 205; COLO 205, 48 h
  GI50: 3.41 µM
  TGI: 17.1 µM
SW-620
  growth inhibition (GI): Dose-dependent effect
SW-620; SW-620, 48 h
  GI50: 1990 nM
  TGI: 6.29 µM
MOLT-4
  growth inhibition (GI): Dose-dependent effect
MOLT-4; MOLT-4, 48 h
  GI50: 2060 nM
  TGI: 6.6 µM
MCF7
  growth inhibition (GI): Dose-dependent effect
MCF7; MCF7, 48 h
  GI50: 202 nM
  TGI: 4.21 µM
A549
  growth inhibition (GI): Dose-dependent effect
A549; A549, 48 h
  TGI: 12.6 µM
NCI-H23
  growth inhibition (GI): Dose-dependent effect
  TGI: 19.7 µM
OVCAR-3 [3]
  growth inhibition (GI): Dose-dependent effect
OVCAR-3 [3]; OVCAR-3, 48 h
  GI50: 3.73 µM
  TGI: 18.2 µM
SF-539
  growth inhibition (GI): Dose-dependent effect
  GI50: 10.9 µM
  TGI: 22.7 µM
  CC50: 47.7 µM
DU-145
  growth inhibition (GI): Dose-dependent effect
  GI50: 2380 nM
  TGI: 12.9 µM
  CC50: 35.9 µM
SF-268
  growth inhibition (GI): Dose-dependent effect
SF-268; SF-268, 48 h
  GI50: 4.34 µM
  TGI: 17.7 µM
U-251
  growth inhibition (GI): Dose-dependent effect
  GI50: 10.1 µM
  TGI: 22 µM
  CC50: 48 µM
SK-MEL-5
  growth inhibition (GI): Dose-dependent effect
SK-MEL-5; SK-MEL-5, 48 h
  GI50: 11.1 µM
  TGI: 23.1 µM

From ChEMBL document CHEMBL3120102, “Structure-based design, synthesis and biological evaluation of novel anthra[1,2-d]imidazole-6,11-dione homologues as potential antitumor agents” (2013)
